Measured values: ChEMBL document CHEMBL1811844, “Design, synthesis, and biological evaluation of triazolo-pyrimidine derivatives as novel inhibitors of hepatitis B virus surface antigen (HBsAg) secretion” (J Med Chem, 2011)
pEC50: −log10 of the molar value.

How the values were obtained:
Mus musculus [1] = experiment: Toxicity in HBV infected transgenic 1.3.32 mouse assessed as change in serum amylase level at 7.9 to 25 mg/kg, po qd for 14 days; format: organism-based; parameters: dose 7.9-25 mg/kg, route oral; details: in vivo, 336 h
Procedure, shortened: (§1)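 HBV-transgenic mice (strain 1.3.32), 10 per group, randomised; oral gavage once daily for 14 days at 25 or 7.9 mg/kg in NMP:Solutol HS15/saline vehicle; vehicle-only group. Weighed before the first dose and after 3 days; observed one hour after each dose. Tail-vein blood taken before dosing, at day 7 and at day 14 necropsy, each 3 h post-dose, for serum chemistry.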

Hepatitis B virus [2] = experiment: Antiviral activity against wild-type Hepatitis B virus infected in human HepG2 cells assessed as inhibition of HBsAg secretion by ELISA; format: functional, organism-based
Mus musculus [3] = experiment: Acute toxicity in CL57BL/6 mouse assessed as effect on serum alkaline phosphatase level at 25 mg/kg, iv administered as single dose after 24 hrs; format: organism-based; parameters: dose 25 mg/kg, route intravenous; details: in vivo
Procedure, shortened: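 Female C57BL/6 mice, four per group, randomized, each given one tail-vein injection of a 2 mg/mL solution in 1:1 NMP:Solutol HS15 diluted with saline; a vehicle-only group served as control. Serum was collected and run on an automated chemistry and electrolyte analyser.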

Mus musculus [4] = experiment: Acute toxicity in CL57BL/6 mouse assessed as effect on red blood cells count at 25 mg/kg, iv administered as single dose after 24 hrs; format: organism-based; parameters: dose 25 mg/kg, route intravenous; details: in vivo
Procedure, shortened: (§2)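 Female C57BL/6 mice, four per group, randomized, each given one tail-vein injection of a 2 mg/mL solution in 1:1 NMP:Solutol HS15 diluted with saline; a vehicle-only group served as control. Mice were watched closely for the first hour and sacrificed at 24 h with necropsy. Whole blood was taken for complete blood counts on an automated haematology analyser.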

Mus musculus [5] = experiment: Acute toxicity in CL57BL/6 mouse assessed as effect on mean corpuscular at 25 mg/kg, iv administered as single dose after 24 hrs; format: organism-based; parameters: dose 25 mg/kg, route intravenous; details: in vivo; procedure, shortened: as §2
Mus musculus [6] = experiment: Toxicity in HBV infected transgenic 1.3.32 mouse assessed as change in serum albumin level at 7.9 to 25 mg/kg, po qd for 14 days; format: organism-based; parameters: dose 7.9-25 mg/kg, route oral; details: in vivo, 336 h; procedure, shortened: as §1
Mus musculus [7] = experiment: Toxicity in HBV infected transgenic 1.3.32 mouse assessed as mortality at 7.9 to 25 mg/kg, po qd for 14 days; format: organism-based; parameters: dose 7.9-25 mg/kg, route oral; details: in vivo, 336 h; procedure, shortened: as §1
Rattus norvegicus [8] = experiment: Cmax in fasted Sprague-Dawley rat plasma at 25 mg/kg, po after 6 hrs by LC/MS/MS analysis; format: ADME, organism-based; parameters: dose 25 mg/kg, route oral; details: in vivo
Procedure, shortened: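 Male rats, 3 per treatment, fitted with jugular vein cannulae two days before dosing and fasted 12 h (water allowed). Compound given by gavage at 25 mg/kg, formulated at 2 mg/mL in 1:1 NMP:Solutol HS15 diluted with saline. Blood taken predose and at 5, 15, 30 min, 1, 3 and 6 h. Plasma quantified by LC/MS against an 8-point standard curve; Cmax calculated by standard methods.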

Mus musculus [9] = experiment: Toxicity in HBV infected transgenic 1.3.32 mouse assessed as change in serum total protein level at 7.9 to 25 mg/kg, po qd for 14 days; format: organism-based; parameters: dose 7.9-25 mg/kg, route oral; details: in vivo, 336 h; procedure, shortened: as §1
Hepatitis B virus [10] = experiment: Antiviral activity against lamivudine/telbivudine-resistant Hepatitis B virus harboring polymerase M552I mutant in human HepG2 cells assessed as inhibition of HBsAg secretion by ELISA; format: functional, organism-based
Mus musculus [11] = experiment: Toxicity in HBV infected transgenic 1.3.32 mouse assessed as change in serum glucose level at 7.9 to 25 mg/kg, po qd for 14 days; format: organism-based; parameters: dose 7.9-25 mg/kg, route oral; details: in vivo, 336 h; procedure, shortened: as §1
Mus musculus [12] = experiment: Toxicity in HBV infected transgenic 1.3.32 mouse assessed as change in serum globulin level at 7.9 to 25 mg/kg, po qd for 14 days; format: organism-based; parameters: dose 7.9-25 mg/kg, route oral; details: in vivo, 336 h; procedure, shortened: as §1
Hepatitis B virus [13] = experiment: Antiviral activity against lamivudine/telbivudine-resistant Hepatitis B virus harboring polymerase L528M and M552V mutant in human HepG2 cells assessed as inhibition of HBsAg secretion by ELISA; format: functional, organism-based
Mus musculus [14] = experiment: Acute toxicity in CL57BL/6 mouse assessed as reduction in platelets count at 25 mg/kg, iv administered as single dose after 24 hrs; format: organism-based; parameters: dose 25 mg/kg, route intravenous; details: in vivo
Procedure, shortened: (§3)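 Female C57BL/6 mice, four per group, randomised; single tail-vein bolus in NMP:Solutol HS15 (1:1) diluted with saline to 2 mg/mL, injected within 10 min of preparation; vehicle-only group. Close observation for the first hour; sacrifice and necropsy at 24 h. Whole-blood complete blood counts and serum chemistry, including total bilirubin and total protein, were measured.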

Mus musculus [15] = experiment: Acute toxicity in CL57BL/6 mouse assessed as morbidity at 25 mg/kg, iv administered as single dose after 24 hrs; format: organism-based; parameters: dose 25 mg/kg, route intravenous; details: in vivo; procedure, shortened: as §3
Mus musculus [16] = experiment: Acute toxicity in CL57BL/6 mouse assessed as effect on white blood cells count at 25 mg/kg, iv administered as single dose after 24 hrs; format: organism-based; parameters: dose 25 mg/kg, route intravenous; details: in vivo; procedure, shortened: as §3
Mus musculus [17] = experiment: Acute toxicity in CL57BL/6 mouse assessed as effect on monocytes count at 25 mg/kg, iv administered as single dose after 24 hrs; format: organism-based; parameters: dose 25 mg/kg, route intravenous; details: in vivo; procedure, shortened: as §2
Mus musculus [18] = experiment: Acute toxicity in CL57BL/6 mouse assessed as effect on serum alanine aminotransferase level at 25 mg/kg, iv administered as single dose after 24 hrs; format: organism-based; parameters: dose 25 mg/kg, route intravenous; details: in vivo
Procedure, shortened: as §2, with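 “watched” for “watched closely”, “Serum” for “Whole blood”, “collected and run” for “taken for complete blood counts”, “chemistry and electrolyte” for “haematology”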

Mus musculus [19] = experiment: Acute toxicity in CL57BL/6 mouse assessed as effect on serum Na+ level at 25 mg/kg, iv administered as single dose after 24 hrs; format: organism-based; parameters: dose 25 mg/kg, route intravenous; details: in vivo
Procedure, shortened: as §2, with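 “watched” for “watched closely”, “Serum” for “Whole blood”, “collected and run” for “taken for complete blood counts”, “chemistry and electrolyte” for “haematology”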

Mus musculus [20] = experiment: Acute toxicity in CL57BL/6 mouse assessed as effect on serum phosphorus level at 25 mg/kg, iv administered as single dose after 24 hrs; format: organism-based; parameters: dose 25 mg/kg, route intravenous; details: in vivo
Procedure, shortened: as §2, with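 “watched” for “watched closely”, “Serum” for “Whole blood”, “collected and run” for “taken for complete blood counts”, “chemistry and electrolyte” for “haematology”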

Mus musculus [21] = experiment: Toxicity in HBV infected transgenic 1.3.32 mouse assessed as behavioral changes at 7.9 to 25 mg/kg, po qd for 14 days; format: organism-based; parameters: dose 7.9-25 mg/kg, route oral; details: in vivo, 336 h; procedure, shortened: as §1
Mus musculus [22] = experiment: Toxicity in HBV infected transgenic 1.3.32 mouse assessed as change in serum alkaline phosphatase level at 7.9 to 25 mg/kg, po qd for 14 days; format: organism-based; parameters: dose 7.9-25 mg/kg, route oral; details: in vivo, 336 h; procedure, shortened: as §1
Mus musculus [23] = experiment: Toxicity in HBV infected transgenic 1.3.32 mouse assessed as change in serum K+ level at 7.9 to 25 mg/kg, po qd for 14 days; format: organism-based; parameters: dose 7.9-25 mg/kg, route oral; details: in vivo, 336 h; procedure, shortened: as §1
Rattus norvegicus [24] = experiment: Oral bioavailability in fasted Sprague-Dawley rat at 25 mg/kg after 6 hrs by LC/MS/MS analysis; format: ADME, organism-based; details: in vivo
Procedure, shortened: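 Male Sprague-Dawley rats, 3 per treatment, carried jugular cannulae and were fasted 12 h with water. Compound was formulated at 2 mg/mL in 1:1 NMP:Solutol HS15 diluted with saline. Dosing was 5 mg/kg iv or 25 mg/kg oral gavage. Blood was drawn predose and at 5, 15, 30 min, 1, 3 and 6 h. Plasma was quantified by LC-MS/MS against an 8-point standard curve.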

Hepatitis B virus [25] = experiment: Antiviral activity against adefovir-resistant Hepatitis B virus harboring polymerase A529V mutant in human HepG2 cells assessed as inhibition of HBsAg secretion by ELISA; format: functional, organism-based
Mus musculus [26] = experiment: Acute toxicity in CL57BL/6 mouse assessed as effect on mean corpuscular volume at 25 mg/kg, iv administered as single dose after 24 hrs; format: organism-based; parameters: dose 25 mg/kg, route intravenous; details: in vivo; procedure, shortened: as §2
Mus musculus [27] = experiment: Acute toxicity in CL57BL/6 mouse assessed as effect on basophils percent at 25 mg/kg, iv administered as single dose after 24 hrs; format: organism-based; parameters: dose 25 mg/kg, route intravenous; details: in vivo; procedure, shortened: as §2
Mus musculus [28] = experiment: Acute toxicity in CL57BL/6 mouse assessed as increase in lymphocytes count at 25 mg/kg, iv administered as single dose after 24 hrs; format: organism-based; parameters: dose 25 mg/kg, route intravenous; details: in vivo; procedure, shortened: as §3
Mus musculus [29] = experiment: Acute toxicity in CL57BL/6 mouse assessed as effect on serum creatinine level at 25 mg/kg, iv administered as single dose after 24 hrs; format: organism-based; parameters: dose 25 mg/kg, route intravenous; details: in vivo
Procedure, shortened: as §2, with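 “watched” for “watched closely”, “Serum” for “Whole blood”, “collected and run” for “taken for complete blood counts”, “chemistry and electrolyte” for “haematology”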

Mus musculus [30] = experiment: Acute toxicity in CL57BL/6 mouse assessed as effect on red cell distribution width at 25 mg/kg, iv administered as single dose after 24 hrs; format: organism-based; parameters: dose 25 mg/kg, route intravenous; details: in vivo; procedure, shortened: as §2
Mus musculus [31] = experiment: Acute toxicity in CL57BL/6 mouse assessed as effect on serum amylase level at 25 mg/kg, iv administered as single dose after 24 hrs; format: organism-based; parameters: dose 25 mg/kg, route intravenous; details: in vivo
Procedure, shortened: as §2, with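 “watched” for “watched closely”, “Serum” for “Whole blood”, “collected and run” for “taken for complete blood counts”, “chemistry and electrolyte” for “haematology”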

Question: How did the Activity (Mus musculus [1]) turn out when `Fc1cccc(Cl)c1C1CC(c2ccc(Cl)cc2)Nc2ncnn21` (racemic) was run?
Answer: Non-toxic

Question: And the pEC50 (Hepatitis B virus [2])?
Answer: 5.08

Question: And the Activity (Mus musculus [3])?
Answer: Non-toxic

Question: What about the Activity (Mus musculus [4]) of the same compound?
Answer: Non-toxic

Question: What about the Activity (Mus musculus [5]) of the same compound?
Answer: Non-toxic

Question: What about the Activity (Mus musculus [6]) of the same compound?
Answer: Non-toxic

Question: And the Activity (Mus musculus [7])?
Answer: Non-toxic

Question: What about the Cmax (Rattus norvegicus [8]) of the same compound?
Answer: 2437 ng/mL

Question: What about the Activity (Mus musculus [9]) of the same compound?
Answer: Non-toxic

Question: What about the pEC50 (Hepatitis B virus [10]) of the same compound?
Answer: 5.04

Question: And the Activity (Mus musculus [11])?
Answer: Non-toxic

Question: And the Activity (Mus musculus [12])?
Answer: Non-toxic

Question: What about the pEC50 (Hepatitis B virus [13]) of the same compound?
Answer: 4.99

Question: And the Activity (Mus musculus [14])?
Answer: Toxic

Question: What about the Activity (Mus musculus [15]) of the same compound?
Answer: Non-toxic

Question: And the Activity (Mus musculus [16])?
Answer: Non-toxic

Question: What about the Activity (Mus musculus [17]) of the same compound?
Answer: Non-toxic

Question: What about the Activity (Mus musculus [18]) of the same compound?
Answer: Non-toxic

Question: And the Activity (Mus musculus [19])?
Answer: Non-toxic

Question: And the Activity (Mus musculus [20])?
Answer: Non-toxic

Question: What about the Activity (Mus musculus [21]) of the same compound?
Answer: Non-toxic

Question: What about the Activity (Mus musculus [22]) of the same compound?
Answer: Non-toxic

Question: And the Activity (Mus musculus [23])?
Answer: Non-toxic

Question: And the F (Rattus norvegicus [24])?
Answer: 31%

Question: What about the pEC50 (Hepatitis B virus [25]) of the same compound?
Answer: 5.24

Question: And the Activity (Mus musculus [26])?
Answer: Non-toxic

Question: And the Activity (Mus musculus [27])?
Answer: Non-toxic

Question: And the Activity (Mus musculus [28])?
Answer: Toxic

Question: What about the Activity (Mus musculus [29]) of the same compound?
Answer: Non-toxic

Question: What about the Activity (Mus musculus [30]) of the same compound?
Answer: Non-toxic

Question: And the Activity (Mus musculus [31])?
Answer: Non-toxic
